Several values for one entry are separate records, joined by “and”; a condition that tells them apart may be missing. Equal entries are not always repeated. Square brackets hold non-standard residues; d marks the D form. Peptide text beside a SMILES is read from it. Nle = CCCC[C@H](N)C(=O)O

The species named for this experiment is Rattus norvegicus. The experiment in a line: In vitro for agonist activity by measuring release of ACTH by rat pituitary cells in culture relative to human Corticotropin-Releasing factor (CRF). It is filed as functional, Pituitary gland cell. The method in brief:
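Male Sprague–Dawley rat anterior pituitary cells, collagenase-dissociated, plated at 0.16 × 10⁶ cells/well in 2% FBS medium. After 3 days, washed into 0.1% BSA medium, preincubated 1 h, washed again, then exposed to peptide for 3 h. Medium ACTH measured by radioimmunoassay.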

The compound `CCCC[C@H](NC(=O)[C@H](CCC(=O)O)NC(=O)[C@@H](NC(=O)[C@H](CCCC)NC(=O)[C@H](CC(N)=O)NC(=O)[C@H](CCCN=C(N)N)NC(=O)[C@H](CC(C)C)NC(=O)[C@H](CC(C)C)NC(=O)[C@H](Cc1c[nH]cn1)NC(=O)[C@@H](Cc1ccccc1)NC(=O)[C@@H](NC(=O)[C@H](CC(C)C)NC(=O)[C@H](CC(=O)O)NC(=O)[C@@H](NC(=O)[C@H](CO)NC(=O)[C@@H](NC(=O)[C@@H]1CCCN1C(=O)[C@@H]1CCCN1C(=O)[C@H](CC(=O)O)NC(=O)[C@H](CC(=O)O)NC(=O)[C@@H](N)CC(N)=O)[C@@H](C)CC)[C@@H](C)CC)[C@@H](C)O)[C@@H](C)CC)C(=O)N[C@@H](C)C(=O)N[C@@H](CCCN=C(N)N)C(=O)N[C@H](C(=O)N[C@@H](CCC(=O)O)C(=O)N[C@@H](CC(N)=O)C(=O)N[C@@H](CCC(=O)OC)C(=O)N[C@@H](CCCN=C(N)N)C(=O)N[C@@H](CCC(=O)O)C(=O)N[C@@H](CCC(=O)O)C(=O)N[C@@H](C)C(=O)NCC(=O)N[C@@H](CCCCN)C(=O)N[C@@H](CC(N)=O)C(=O)N[C@@H](CCCN=C(N)N)C(=O)N[C@@H](CCCCN)C(=O)N[C@@H](Cc1ccc(O)cc1)C(=O)N[C@@H](CC(C)C)C(=O)N[C@@H](CC(=O)O)C(=O)N[C@@H](CCC(=O)O)C(=O)N[C@H](C(N)=O)C(C)C)[C@@H](C)CC` gave a Potency of 1.1.

`CC[C@H](C)[C@H](NC(=O)[C@H](CO)NC(=O)[C@H](CC(C)C)NC(=O)[C@H](CO)NC(=O)[C@H]1CCCN1C(=O)[C@H](CC(N)=O)NC(=O)[C@@H](N)CC(=O)O)C(=O)N[C@@H](CC(=O)O)C(=O)N[C@@H](CC(C)C)C(=O)N[C@H](C(=O)N[C@@H](Cc1ccccc1)C(=O)N[C@@H](Cc1c[nH]cn1)C(=O)N[C@@H](CC(C)C)C(=O)N[C@@H](CC(C)C)C(=O)N[C@@H](CCCN=C(N)N)C(=O)N[C@H](C(=O)N[C@@H](CC(C)C)C(=O)N[C@@H](CC(C)C)C(=O)N[C@@H](CCC(=O)O)C(=O)N[C@@H](CC(C)C)C(=O)N[C@@H](C)C(=O)N[C@@H](CCCN=C(N)N)C(=O)N[C@H](C(=O)N[C@@H](CCC(N)=O)C(=O)N[C@@H](CO)C(=O)N[C@@H](CCC(N)=O)C(=O)N[C@@H](CCCN=C(N)N)C(=O)N[C@@H](CCC(=O)O)C(=O)N[C@@H](CCCN=C(N)N)C(=O)N[C@@H](C)C(=O)N[C@@H](CCC(=O)O)C(=O)N[C@@H](CCC(N)=O)C(=O)N[C@@H](CC(N)=O)C(=O)N[C@@H](CCCN=C(N)N)C(=O)N[C@H](C(=O)N[C@H](C(=O)N[C@@H](Cc1ccccc1)C(=O)N[C@@H](CC(=O)O)C(=O)N[C@@H](CO)C(=O)N[C@H](C(N)=O)C(C)C)[C@@H](C)CC)[C@@H](C)CC)[C@@H](C)O)[C@@H](C)O)[C@@H](C)O` (stereo in doubt; 36) gave a Potency of 3.1. For `CCCC[C@H](NC(=O)[C@H](CCC(=O)O)NC(=O)[C@H](CC(C)C)NC(=O)[C@H](CCCC)NC(=O)[C@H](CCC(=O)O)NC(=O)[C@H](CCCN=C(N)N)NC(=O)[C@H](CC(C)C)NC(=O)[C@H](CC(C)C)NC(=O)[C@H](Cc1c[nH]cn1)NC(=O)[C@@H](Cc1ccccc1)NC(=O)[C@@H](NC(=O)[C@H](CC(C)C)NC(=O)[C@H](CC(=O)O)NC(=O)[C@H](CC(C)C)NC(=O)[C@H](CO)NC(=O)[C@@H](NC(=O)[C@@H]1CCCN1C(=O)[C@@H]1CCCN1C(C)=O)[C@@H](C)CC)[C@@H](C)O)C(=O)N[C@@H](C)C(=O)N[C@@H](CCCCN)C(=O)N[C@@H](C)C(=O)N[C@@H](CCC(=O)O)C(=O)N[C@@H](CCC(N)=O)C(=O)N[C@@H](CCC(=O)O)C(=O)N[C@@H](C)C(=O)N[C@@H](CCC(=O)O)C(=O)N1C(=O)[C@H](C)NC(=O)[C@H](C)NC(=O)[C@@H](N)CCC(=O)NCCCC[C@H]1C(=O)N[C@@H](CC(N)=O)C(=O)N[C@@H](CCCN=C(N)N)C(=O)N[C@@H](CC(C)C)C(=O)N[C@@H](CC(C)C)C(=O)N[C@@H](CC(C)C)C(=O)N[C@@H](CCC(=O)O)C(=O)N[C@@H](CCC(=O)O)C(=O)N[C@@H](C)C(N)=O`, the Potency worked out at 7.5. With `CCCC[C@H](NC(=O)[C@H](CCC(=O)O)NC(=O)[C@H](CC(C)C)NC(=O)[C@H](CCCC)NC(=O)[C@H](CCC(=O)O)NC(=O)[C@H](CCCN=C(N)N)NC(=O)[C@H](CC(C)C)NC(=O)[C@H](CC(C)C)NC(=O)[C@H](Cc1c[nH]cn1)NC(=O)[C@H](Cc1ccccc1)NC(=O)[C@@H](NC(=O)[C@H](CC(C)C)NC(=O)[C@H](CC(=O)O)NC(=O)[C@H](CC(C)C)NC(C)=O)[C@@H](C)O)C(=O)N[C@@H](C)C(=O)N[C@@H](CCCCN)C(=O)N[C@@H](C)C(=O)N[C@@H](CCC(=O)O)C(=O)N[C@@H](CCC(N)=O)C(=O)N[C@@H](CCC(=O)O)C(=O)N[C@@H](C)C(=O)N[C@@H](CCC(=O)O)C(=O)N[C@@H](CCC(N)=O)C(=O)N[C@@H](C)C(=O)N[C@@H](C)C(=O)N[C@@H](CC(C)C)C(=O)N[C@@H](CC(N)=O)C(=O)N[C@@H](CCCN=C(N)N)C(=O)N[C@@H](CC(C)C)C(=O)N[C@@H](CC(C)C)C(=O)N[C@@H](CC(C)C)C(=O)N[C@@H](CCC(=O)O)C(=O)N[C@@H](CCC(=O)O)C(=O)N[C@@H](C)C(N)=O` (Ac-LDLTFHLLRE[Nle]LE[Nle]AKAEQEAEQAALNRLLLEEA-NH2) the figure was 0.004. With `CCCC[C@H](NC(=O)[C@H](CCC(=O)O)NC(=O)[C@H](CC(C)C)NC(=O)[C@H](CCCC)NC(=O)[C@H](CCC(=O)O)NC(=O)[C@H](CCCN=C(N)N)NC(=O)[C@H](CC(C)C)NC(=O)[C@H](CC(C)C)NC(=O)[C@H](Cc1c[nH]cn1)NC(=O)[C@@H](Cc1ccccc1)NC(=O)[C@@H](NC(=O)[C@H](CC(C)C)NC(=O)[C@H](CC(=O)O)NC(=O)[C@H](CC(C)C)NC(=O)[C@H](CO)NC(=O)[C@@H](NC(=O)[C@@H]1CCCN1C(=O)[C@@H]1CCCN1C(C)=O)[C@@H](C)CC)[C@@H](C)O)C(=O)N[C@@H](C)C(=O)N[C@@H](CCCCN)C(=O)N[C@@H](C)C(=O)N[C@@H](CCC(=O)O)C(=O)N[C@@H](CCC(N)=O)C(=O)N[C@@H](CCC(=O)O)C(=O)N[C@@H](C)C(=O)N[C@@H](CCC(=O)O)C(=O)N[C@@H](CCC(N)=O)C(=O)N[C@@H](C)C(=O)N[C@@H](C)C(=O)N[C@@H](CC(C)C)C(=O)N[C@@H](CC(N)=O)C(=O)N[C@@H](CCCN=C(N)N)C(=O)N[C@@H](CC(C)C)C(=O)N[C@@H](CC(C)C)C(=O)N[C@@H](CC(C)C)C(=O)N[C@@H](CCC(=O)O)C(=O)N[C@@H](CCC(=O)O)C(=O)N[C@@H](C)C(N)=O` the figure was 1.3; with `CCCC[C@H](NC(=O)[C@H](CCCN=C(N)N)NC(=O)[C@H](CC(C)C)NC(=O)[C@H](CC(C)C)NC(=O)[C@H](CCC(=O)O)NC(=O)[C@H](CC(C)C)NC(=O)[C@H](CC(C)C)NC(=O)[C@H](CC(C)C)NC(=O)[C@H](CC(=O)O)NC(=O)[C@@H](NC(=O)[C@H](CO)NC(=O)[C@@H](NC(=O)[C@@H]1CCCN1C(=O)[C@@H]1CCCN1C(=O)CNC(=O)[C@H](CCC(=O)O)NC(=O)[C@@H]1CCCN1)[C@@H](C)CC)[C@@H](C)CC)C(=O)N[C@@H](CCCC)C(=O)N[C@H](C(=O)N[C@@H](CCC(=O)O)C(=O)N[C@H](C(=O)N[C@@H](CCC(=O)O)C(=O)N[C@@H](CCCCN)C(=O)N[C@@H](CCC(N)=O)C(=O)N[C@@H](CCC(=O)O)C(=O)N[C@@H](CCCCN)C(=O)N[C@@H](CCC(=O)O)C(=O)N[C@@H](CCCCN)C(=O)N[C@H](CCC(=O)O)C(=O)N[C@H](CCC(N)=O)C(=O)N[C@H](C)C(=O)N[C@H](CCCCN)C(=O)N[C@H](CC(N)=O)C(=O)N[C@H](CC(N)=O)C(=O)N[C@H](CCCN=C(N)N)C(=O)N[C@H](CC(C)C)C(=O)N[C@H](CC(C)C)C(=O)N[C@H](CC(C)C)C(=O)N[C@H](CC(=O)O)C(=O)N[C@@H](C(=O)N[C@@H](C(N)=O)[C@H](C)CC)[C@H](C)O)[C@@H](C)CC)[C@@H](C)CC`, 0.53 and 0.54. To `CC[C@H](C)[C@H](NC(=O)[C@H](CO)NC(=O)[C@H](CC(C)C)NC(=O)[C@H](CO)NC(=O)[C@@H]1CCCN1C(C)=O)C(=O)N[C@@H](CC(=O)O)C(=O)N[C@@H](CC(C)C)C(=O)N[C@H](C(=O)N[C@H](Cc1ccccc1)C(=O)N[C@@H](Cc1c[nH]cn1)C(=O)N[C@@H](CC(C)C)C(=O)N[C@@H](CC(C)C)C(=O)N[C@@H](CCCN=C(N)N)C(=O)N[C@H](C(=O)N[C@@H](CC(C)C)C(=O)N[C@@H](CC(C)C)C(=O)N[C@@H](CCC(=O)O)C(=O)N[C@@H](CC(C)C)C(=O)N[C@@H](C)C(=O)N[C@@H](CCCN=C(N)N)C(=O)N[C@H](C(=O)N[C@@H](CCC(N)=O)C(=O)N[C@@H](CO)C(=O)N[C@@H](CCC(N)=O)C(=O)N[C@@H](CCCN=C(N)N)C(=O)N[C@@H](CCC(=O)O)C(=O)N1C(=O)[C@H](CCC(=O)O)NC(=O)[C@H](C)NC(=O)[C@@H](N)CCC(=O)NCCCC[C@H]1C(=O)N[C@@H](CC(N)=O)C(=O)N[C@@H](CCCN=C(N)N)C(=O)N[C@H](C(=O)N[C@H](C(=O)N[C@@H](Cc1ccccc1)C(=O)N[C@@H](CC(=O)O)C(=O)N[C@@H](CO)C(=O)N[C@H](C(N)=O)C(C)C)[C@@H](C)CC)[C@@H](C)CC)[C@@H](C)O)[C@@H](C)O)[C@@H](C)O` belongs 3.8; to `CCCC[C@H](NC(=O)[C@H](CCC(=O)O)NC(=O)[C@@H](NC(=O)[C@H](CCCC)NC(=O)[C@H](CC(N)=O)NC(=O)[C@H](CCCN=C(N)N)NC(=O)[C@H](CC(C)C)NC(=O)[C@H](CC(C)C)NC(=O)[C@H](Cc1c[nH]cn1)NC(=O)[C@@H](Cc1ccccc1)NC(=O)[C@@H](NC(=O)[C@H](CC(C)C)NC(=O)[C@H](CC(=O)O)NC(=O)[C@@H](NC(=O)[C@H](CO)NC(=O)[C@@H](NC(=O)[C@@H]1CCCN1C(=O)[C@@H]1CCCN1C(=O)[C@H](CC(=O)O)NC(=O)[C@H](CC(=O)O)NC(=O)[C@@H](N)CC(N)=O)[C@@H](C)CC)[C@@H](C)CC)[C@@H](C)O)[C@@H](C)CC)C(=O)N[C@@H](C)C(=O)N[C@@H](CCCN=C(N)N)C(=O)N[C@H](C(=O)N[C@@H](CCC(=O)O)C(=O)N[C@@H](CC(N)=O)C(=O)N[C@@H](CCC(=O)OC)C(=O)N[C@@H](CCCN=C(N)N)C(=O)N[C@@H](CCC(=O)O)C(=O)N1C(=O)CNC(=O)[C@H](C)NC(=O)[C@@H](N)CCC(=O)NCCCC[C@H]1C(=O)N[C@@H](CC(N)=O)C(=O)N[C@@H](CCCN=C(N)N)C(=O)N[C@@H](CCCCN)C(=O)N[C@@H](Cc1ccc(O)cc1)C(=O)N[C@@H](CC(C)C)C(=O)N[C@@H](CC(=O)O)C(=O)N[C@@H](CCC(=O)O)C(=O)N[C@H](C(N)=O)C(C)C)[C@@H](C)CC`, 2.9.

The values above are taken from ChEMBL document CHEMBL1131019, “Minimal-size, constrained corticotropin-releasing factor agonists with i-(i+3) Glu-Lys and Lys-Glu bridges” (1998).
